Assay outcomes from PubChem.
Most compounds without a hit are left out; they make up all but 3.1% or so of the library.
UHRF1 binding: UHRF1 methylated DNA binding inhibitors, primary screen, counter-screen for MBD2 inhibitor project, biochemical, TR-FRET, human UHRF1, single concentration; UHRF1 binding to methylated oligo; inhibition, % at 4.4 µM; 0.75% of 370,000 active; AID 687016, 2013; in the data active means inhibition above about 21%;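 further: UHRF1 SRA domain binding a hemimethylated CpG hairpin DNA probe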
LEDGF integ inh: blockers of LEDGF/p75-dependent integrase strand transfer – biochemical, TR-FRET, high throughput, primary screen | inhibition, % at 3.7 µM | TR-FRET IN-LEDGF/p75 DNA integration, Eu/Cy5 | 0.64% of 370,000 active | HIV-1 integrase (with human LEDGF/p75) | AID 743269, 2014;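 active means inhibition above the screen-wide mean plus 3 SD, cut at about 13% in these data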;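 further: signal is the Cy5 over europium emission ratio at 671 and 618 nm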
MBD2 DNA inh: inhibitors of MBD2 binding to methylated DNA, primary screen, biochemical, TR-FRET, DNA-binding domain, human | Methyl-CpG-binding domain protein 2 (Homo sapiens), Q9UBB5 | MBD2 binding to methylated oligonucleotide | inhibition, % at 4.4 µM | 0.31% of 370,000 active | AID 686964, 2013; in the data active means inhibition above about 13%
ABHD5-PLIN5 inh: ABHD5-PLIN5 interaction inhibitors, primary screen, cell lysate, split luciferase complementation, luminescence; Perilipin-5 (Homo sapiens) + 1-acylglycerol-3-phosphate O-acyltransferase ABHD5 (Homo …; Split G. princeps luciferase complementation, 4 h; inhibition, % at 4 µM; 0.78% of 360,000 active; AID 602281, 2012;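 active means inhibition above the mean inhibition across every tested compound plus 3 SD, cut at about 22% in these data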
PRMT1 FP inh: PRMT1 methyltransferase inhibitors, primary screen, biochemical, fluorescence polarization | Protein arginine N-methyltransferase 1 (Homo sapiens), Q99873 | recombinant PRMT1, activity-based probe fluorescence polarization | inhibition, % at 2.79 µM | 1.3% of 370,000 active | AID 652257, 2013;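 active means inhibition above about 21% made by adding two undisclosed values, limit read from the data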
RBBP9 inh: human RBBP9 inhibitors, primary screen, biochemical, fluorescence polarization, FP-Rh probe, HTS | recombinant RBBP9 | 0.2% of 220,000 active | inhibition, % at 7.94 µM;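 active means inhibition above the campaign mean of all tested compounds plus 3 SD, cut at about 14% in these data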
Target sequence (O75884 whole entry, looked up): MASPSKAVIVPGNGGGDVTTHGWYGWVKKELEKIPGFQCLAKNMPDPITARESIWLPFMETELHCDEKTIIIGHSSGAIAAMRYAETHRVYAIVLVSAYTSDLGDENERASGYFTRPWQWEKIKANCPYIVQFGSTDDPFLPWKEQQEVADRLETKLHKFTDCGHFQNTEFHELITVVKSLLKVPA
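Measured by: FP readout at 525/598 nm; material: recombinant human RBBP9; also added: Serine-hydrolase probe FP-Rh, 375 nM pre-mixing; medium: Tris buffer pH 8.0, NaCl, Pluronic; replication: one well per compound; doses: one concentration, 7.94 µM nominal, 0.794% DMSO; timing: preincubation 30 min plus labeling 45 min at 25 °C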
PRMT1 confirm: PRMT1 methyltransferase inhibitors, confirmation, biochemical, fluorescence polarization, triplicate. shares compounds with PRMT1 FP inh. recombinant His-PRMT1, activity-based probe fluorescence polarization. inhibition, % at 2.79 µM. 42% of 3,300 active;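 active means mean inhibition across replicates above the hit cutoff derived for the earlier primary screen, cut at about 22% in these data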
Each line names hits and unclear results; the compound was inactive in the other large screens (follow-up assays come after a bar, where shown).

O=C(N[C@H](C(=O)N1CCC[C@H]1C(=O)NCCc1ccccc1Cl)c1ccccc1)c1cccs1	none (no result: ABHD5-PLIN5 inh, RBBP9 inh)
C=CCN1[C@@H](CC(C)C)COc2cccc(F)c2S1(=O)=O	none (no result: ABHD5-PLIN5 inh, RBBP9 inh)
CC(C)C[C@H]1COc2cc(N3CCOCC3)ccc2S(=O)(=O)N1	none (no result: ABHD5-PLIN5 inh, RBBP9 inh)
O=C(C1CCCN(C2CC(=O)N(c3ccc(F)cc3)C2=O)C1)N1CCCC1 (stereo not drawn)	none (no result: RBBP9 inh)
O=C(NCc1ccccc1)[C@@H]1CCCN1C(=O)[C@H]1CCCN1C(=O)c1ccc(F)cc1F	none (no result: ABHD5-PLIN5 inh, RBBP9 inh)
Cc1csc(NC(=O)CSc2nc3[nH]c(=O)cc(O)c3s2)n1	none (no result: RBBP9 inh)
CCOC(=S)SCC(=O)Nc1nc(C)c(C)s1	PRMT1 FP inh 50 | PRMT1 confirm 39
Cc1ccc(S(=O)(=O)SC/C=C/CSS(=O)(=O)c2ccc(C)cc2)cc1	PRMT1 FP inh 87 (no result: RBBP9 inh) | PRMT1 confirm 91
O=C1c2ccccc2NC(c2ccccc2)N1CCCN1CCOCC1 (stereo not drawn)	none
COC(=O)[C@@]12CCCCC3=C1N(CCC3)C(=O)[C@H]2CC(=O)NCCC(C)C	none (no result: ABHD5-PLIN5 inh, RBBP9 inh)
S=c1nc(-c2cc(Cl)ccc2Cl)[nH][nH]1	PRMT1 FP inh 56 | PRMT1 confirm 47
CCOC(=O)[C@@]12CCC3=C1N(CCC3)C(=O)[C@H](CC(=O)NCc1ccc(OC)c(OC)c1)C2	none (no result: ABHD5-PLIN5 inh, RBBP9 inh)
CC(=O)Nc1ccc(SCC(=O)c2cc(C)ccc2C)cc1	PRMT1 FP inh 29 (no result: RBBP9 inh) | PRMT1 confirm 25
CN(CCO)c1nc(N)c2c(N)nc3c(c2c1C#N)CC(=O)N3Cc1cccs1	PRMT1 FP inh 26.5 | PRMT1 confirm inactive
Cc1ccsc1C=Nn1c(-c2n[nH]c3c2CCC3)n[nH]c1=S	none (no result: ABHD5-PLIN5 inh, RBBP9 inh)
Nc1cc2c3c(cccc3c1)C(=O)N(CCN1CCCC1)C2=O	none
CCOC(=O)CC[C@@H]1CC[C@]2(CCCN(Cc3nccs3)C2)O1	none (no result: ABHD5-PLIN5 inh, RBBP9 inh)
Cn1c(=O)c2[nH]c(-c3ccccc3)c(O)c2n(C)c1=O	PRMT1 FP inh 76 | PRMT1 confirm 24
CCOC(=O)N1C(=O)C[C@](Sc2ccc(OC)cc2)(C(=O)N2CCCC2)[C@H]1c1ccc(OC)cc1	PRMT1 FP inh 56 (no result: ABHD5-PLIN5 inh, RBBP9 inh) | PRMT1 confirm 40
CCOC(=O)CC(=O)CSc1ncnc2c1nnn2-c1ccc(OC)cc1	PRMT1 FP inh 62 | PRMT1 confirm 79
O=C(CCc1ccccc1-c1ccccc1CCNC(=O)COCc1ccccc1)NCc1ccccc1	none (no result: ABHD5-PLIN5 inh, RBBP9 inh)
O=C(N=C1N(CC2CC2)CC2(C=C3CCCCC3n3c(=O)n(-c4ccccc4)c(=O)n32)N1C(=O)OCc1ccccc1)c1ccccc1 (stereo not drawn)	none (no result: ABHD5-PLIN5 inh, RBBP9 inh)
CN(CC(=O)NCCCc1ccccc1)S(=O)(=O)c1ccc(Br)cc1	none (no result: RBBP9 inh)
CC(=O)NC1CCCCN(C)C1=O (stereo not drawn)	none (no result: ABHD5-PLIN5 inh, RBBP9 inh)
NC(=O)C[n+]1cccc2ccccc21	PRMT1 FP inh 55 | PRMT1 confirm inactive
COC(=O)C[C@@H]1CC[C@H]2[C@H](COc3ccc(NC(=O)Nc4ccc(Cl)cc4)cc3C(=O)N2C)O1	none (no result: ABHD5-PLIN5 inh, RBBP9 inh)
Nc1c(C(=O)Nc2ccccc2)sc2nc(-c3ccco3)ccc12	PRMT1 FP inh 52 | PRMT1 confirm 40
CCC(=O)N(C)/C=C1\Sc2ccccc2C1=O	PRMT1 FP inh 56 | PRMT1 confirm 45
